The source made the active and inactive calls.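 The calls were made as follows, unless noted: active = viability at or under a set limit in both replicates, limit being median viability minus 3 SD (cut at about 48% in these data, passing the limit was not always enough); inconclusive = at or under the limit in just one replicate; inactive = at or above the limit in both replicates.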
Tests used:
[1] = SK-BR-3 cell growth inhibitors, pilot screen, 24 h, human (AID 572;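 active = viability at or below 10% of carrier control in both of two separate runs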;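 also: compound exposure lasted between 18 and 24 h rather than exactly 24 h; 100% = carrier-treated control wells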); conditions: SK-BR-3 viability, CellTiter-Glo luminescence, at 10 µM, stronger effect = lower value
[2] = HUVEC growth inhibition – cell-based, human, primary screen (AID 575;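 active = viability at or below 30% in both replicate assays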;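 also: 100% = median of untreated cell wells with 0.1% DMSO on each plate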); conditions: HUVEC proliferation, CellTiter-Glo luminescence, 72 h; at 10 µM; stronger effect = lower value
Method in brief: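 Test system: primary human umbilical vein endothelial cells; medium: endothelial basal medium with 2% FBS plus growth supplements; dosing: 10 µM compound only; times: 72 h treatment at 37 °C; signal: CTG luminescence; read-out: % viability relative to median vehicle-well signal on each plate; control set: vehicle and MePR control wells; plate: 384-well, collagen-coated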

[3] = growth inhibitors of H69AR lung tumor, primary screen, human, duplicate replicates (AID 580); conditions: H69AR lung tumor cells viability, ATP luminescence, 72 h; at 10 µM; stronger effect = lower value;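 also: 100% = mean luminescence of untreated wells and 0% = no signal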
[4] = reversal of MRP1-mediated doxorubicin resistance, pilot screen, H69AR cells, doxorubicin co-treatment (AID 601;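 active = viability loss from added drug above about 55%, and viability with drug at most 40%, in both replicates, limit read from the data, passing the limit was not always enough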); conditions: CellTiter-Glo, 72 h, at 10 µM; for differential viability (reversal): stronger effect = higher value
[5] = 384-well plate pilot, post-Golgi transport modulator project, inhibition of yeast transport mutant growth (AID 636; in the data active = inhibition above about 31%); conditions: absorbance 615 nm, about 18 h, stronger effect = higher value
[6] = growth suppression of yeast trafficking mutant, preliminary HTS, modulators of trafficking downstream of Golgi apparatus project, 1536-format plate, OD 615 nm (AID 637; in the data active = inhibition above about 30%); conditions: yeast transport mutant growth, absorbance 615 nm, 18 h; stronger effect = higher value
[7] = H69AR cells + 2 uM doxorubicin, measured here: viability with 2 uM doxorubicin, stronger effect = lower value
[8] = H69AR cells, compound alone cytotoxicity

Row | Compound | viability [1] | viability [2] | viability [3] | differential viability (reversal) ([4]; H69AR cells + 2 uM doxorubicin) | viability [4, 7] | viability [4, 8] | inhibition [5] | inhibition [6]
1 | Cn1c(=O)c2c(nc(CN3CCN(c4ccccc4F)CC3)n2CCN2CCOCC2)n(C)c1=O | 101% (inactive) | 96.8% (inactive) | 93.9% (inactive) | 4.5% (inactive) | 89.4% | 93.9% | -5.95% (inactive) | 0.91% (inactive)
2 | CC(C)c1cc(C(=O)Nc2cccnc2)no1 | 110% (inactive) | 105% (inactive) | 97.3% (inactive) | -0.865% (inactive) | 98.2% | 97.3% | -7.73% (inactive) | -0.18% (inactive)
3 | Cc1cccc(-n2c(SCc3cc(=O)n4ccsc4n3)nc3ccccc32)c1 | 93% (inactive) | 66.1% (inactive) | 78.5% (inactive) | -9.64% (inactive) | 88.1% | 78.5% | 3.01% (inactive) | 40% (active)
4 | CCOC(=O)c1c(C)[nH]c(C(=O)Cn2c(=O)c3c(ncn3CC)n(Cc3ccccc3)c2=O)c1C | 89% (inactive) | 98% (inactive) | 85.2% (inactive) | -4.88% (inactive) | 90.1% | 85.2% | -6.35% (inactive) | -2.73% (inactive)
5 | CCCN(CCC)C(=O)CC(c1ccc(F)cc1)c1ccco1 (stereo not given) | 71% (inactive) | 80.7% (inactive) | 80.8% (inactive) | -6.06% (inactive) | 86.8% | 80.8% | -5.48% (inactive) | -0.91% (inactive)
6 | CC(C)n1c(NCc2c[nH]c3ccccc23)nc2ccccc21 | 91% (inactive) | 79.6% (inactive) | 74.8% (inactive) | -3.61% (inactive) | 78.4% | 74.8% | -9.45% (inactive) | -5.16% (inactive)
7 | Cc1cnc(C(=O)Nc2nnc(C(C)C)s2)cn1 | 113% (inactive) | 113% (inactive) | 87.4% (inactive) | 6.11% (inactive) | 81.2% | 87.4% | -0.26% (inactive) | -1.97% (inactive)
8 | Cn1c(=O)c2c(ncn2CCO)n(C)c1=O | 119% (inactive) | 91% (inactive) | 100% (inactive) | 7.42% (inactive) | 93% | 100% | 0% (inactive) | 0.67% (inactive)
9 | CCOC(=O)CNC(=O)CSc1nc(N(C)C)nc(N2CCOCC2)n1 | 88% (inactive) | 98.1% (inactive) | 89.2% (inactive) | 2.04% (inactive) | 87.1% | 89.2% | -9.86% (inactive) | 6.45% (inactive)
10 | COc1cccc(OCC(=O)Nc2ccccc2C(N)=O)c1 | 110% (inactive) | 99.9% (inactive) | 97% (inactive) | 13.1% (inactive) | 83.9% | 97% | -1.51% (inactive) | 1.13% (inactive)
11 | COC(=O)C1CCN(C(=O)CN2C(=O)NC(CCc3ccccc3)C2=O)CC1 (stereo not given) | 119% (inactive) | 94.2% (inactive) | 91.7% (inactive) | 0.73% (inactive) | 90.9% | 91.7% | -1.92% (inactive) | 3.87% (inactive)
12 | CCC1CCCCN1C(=O)C1CC(c2cc(Cl)c(OC)cc2OC)=NO1 (stereo not given) | 86% (inactive) | 89.7% (inactive) | 96.6% (inactive) | -4.29% (inactive) | 101% | 96.6% | -2.86% (inactive) | -3.77% (inactive)
13 | COc1cc2cc(C(c3nnnn3C3CCCC3)N(C)C3CCCCC3)c(=O)[nH]c2cc1OC (stereo not given) | 81% (inactive) | 85.2% (inactive) | 81.9% (inactive) | -4.31% (inactive) | 86.2% | 81.9% | -1.3% (inactive) | -2.13% (inactive)
14 | COC(=O)c1[nH]c2ccc(C)cc2c1NC(=O)CN1CCC(C)CC1 | 101% (inactive) | 94.5% (inactive) | 92.5% (inactive) | -6.15% (inactive) | 98.6% | 92.5% | -4.27% (inactive) | -2.73% (inactive)
15 | CCc1cn([C@H]2C[C@H](O)[C@@H](CO)O2)c(=O)[nH]c1=O | 120% (inactive) | 93.2% (inactive) | 85.9% (inactive) | 9.33% (inactive) | 76.6% | 85.9% | -0.26% (inactive) | 7.5% (inactive)
